Measured values as given in ChEMBL document CHEMBL2062435, “Synthesis and in vitro antibacterial activity of gemifloxacin derivatives containing a substituted benzyloxime moiety” (2012).

What was measured:
Type in all cases: functional
Klebsiella pneumoniae [1] = test: Antimicrobial activity against extended spectrum beta-lactamases-producing Klebsiella pneumoniae 10-1 after 18-24 hrs by two-fold serial dilution method
Method in brief: (§1)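 Agar-medium twofold serial dilution against Gram-positive and Gram-negative strains; MIC taken as the lowest compound concentration giving complete inhibition of bacterial growth after incubation at 35 °C for 18-24 h.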

[2] = system: Staphylococcus epidermidis; test: Antimicrobial activity against extended spectrum beta-lactamases-producing methicillin-resistant Staphylococcus epidermidis 10-10 after 18-24 hrs by two-fold serial dilution method
Method in brief: (§2)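 Agar twofold serial dilution MIC against clinical isolates. MIC was taken as the lowest concentration giving complete inhibition of bacterial growth after incubation at 35 °C for 18-24 h.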

Escherichia coli [3] = test: Antimicrobial activity against Escherichia coli ATCC 25922 after 18-24 hrs by two-fold serial dilution method; method in brief: as §1
Klebsiella pneumoniae [4] = test: Antimicrobial activity against Klebsiella pneumoniae 10-4 after 18-24 hrs by two-fold serial dilution method; method in brief: as §1
Klebsiella pneumoniae [5] = test: Antimicrobial activity against Klebsiella pneumoniae 10-3 after 18-24 hrs by two-fold serial dilution method; method in brief: as §1
Enterococcus faecalis [6] = test: Antimicrobial activity against Enterococcus faecalis 10-7 after 18-24 hrs by two-fold serial dilution method; method in brief: as §1
[7] = system: Staphylococcus epidermidis; test: Antimicrobial activity against extended spectrum beta-lactamases-producing methicillin-sensitive Staphylococcus epidermidis 10-13 after 18-24 hrs by two-fold serial dilution method; method in brief: as §1
Escherichia coli [8] = test: Antimicrobial activity against extended spectrum beta-lactamases-producing Escherichia coli 10-2 after 18-24 hrs by two-fold serial dilution method; method in brief: as §1
Klebsiella pneumoniae [9] = test: Antimicrobial activity against extended spectrum beta-lactamases-producing Klebsiella pneumoniae 10-2 after 18-24 hrs by two-fold serial dilution method; method in brief: as §1
Enterococcus faecalis [10] = test: Antimicrobial activity against Enterococcus faecalis 10-6 after 18-24 hrs by two-fold serial dilution method; method in brief: as §1
Pseudomonas aeruginosa [11] = test: Antimicrobial activity against extended spectrum beta-lactamases-producing Pseudomonas aeruginosa 10-18 after 18-24 hrs by two-fold serial dilution method; method in brief: as §1
Klebsiella pneumoniae [12] = test: Antimicrobial activity against Klebsiella pneumoniae 10-2 after 18-24 hrs by two-fold serial dilution method; method in brief: as §1
Staphylococcus aureus [13] = test: Antimicrobial activity against extended spectrum beta-lactamases-producing methicillin-resistant Staphylococcus aureus 10-11 after 18-24 hrs by two-fold serial dilution method; method in brief: as §2
Pseudomonas aeruginosa [14] = test: Antimicrobial activity against Pseudomonas aeruginosa 10-12 after 18-24 hrs by two-fold serial dilution method; method in brief: as §1
Staphylococcus aureus [15] = test: Antimicrobial activity against extended spectrum beta-lactamases-producing methicillin-sensitive Staphylococcus aureus 10-14 after 18-24 hrs by two-fold serial dilution method; method in brief: as §1
Escherichia coli [16] = test: Antimicrobial activity against extended spectrum beta-lactamases-producing Escherichia coli 10-4 after 18-24 hrs by two-fold serial dilution method; method in brief: as §1
Pseudomonas aeruginosa [17] = test: Antimicrobial activity against extended spectrum beta-lactamases-producing Pseudomonas aeruginosa 10-9 after 18-24 hrs by two-fold serial dilution method; method in brief: as §1
Enterococcus faecium [18] = test: Antimicrobial activity against Enterococcus faecium 10-9 after 18-24 hrs by two-fold serial dilution method; method in brief: as §1
Klebsiella pneumoniae [19] = test: Antimicrobial activity against extended spectrum beta-lactamases-producing Klebsiella pneumoniae 10-3 after 18-24 hrs by two-fold serial dilution method; method in brief: as §1
Staphylococcus aureus [20] = test: Antimicrobial activity against extended spectrum beta-lactamases-producing methicillin-sensitive Staphylococcus aureus 10-13 after 18-24 hrs by two-fold serial dilution method; method in brief: as §1
Escherichia coli [21] = test: Antimicrobial activity against extended spectrum beta-lactamases-producing Escherichia coli 10-3 after 18-24 hrs by two-fold serial dilution method; method in brief: as §1
Pseudomonas aeruginosa [22] = test: Antimicrobial activity against extended spectrum beta-lactamases-producing Pseudomonas aeruginosa 10-15 after 18-24 hrs by two-fold serial dilution method; method in brief: as §1
Escherichia coli [23] = test: Antimicrobial activity against Escherichia coli 10-2 after 18-24 hrs by two-fold serial dilution method; method in brief: as §1
Streptococcus pneumoniae [24] = test: Antimicrobial activity against extended spectrum beta-lactamases-producing Streptococcus pneumoniae 10-4 after 18-24 hrs by two-fold serial dilution method; method in brief: as §1
Streptococcus pneumoniae [25] = test: Antimicrobial activity against extended spectrum beta-lactamases-producing Streptococcus pneumoniae 10-1 after 18-24 hrs by two-fold serial dilution method; method in brief: as §1
Staphylococcus aureus [26] = test: Antimicrobial activity against extended spectrum beta-lactamases-producing methicillin-resistant Staphylococcus aureus 10-15 after 18-24 hrs by two-fold serial dilution method; method in brief: as §2
Enterococcus faecalis [27] = test: Antimicrobial activity against Enterococcus faecalis 10-5 after 18-24 hrs by two-fold serial dilution method; method in brief: as §1
Enterococcus faecium [28] = test: Antimicrobial activity against Enterococcus faecium 10-5 after 18-24 hrs by two-fold serial dilution method; method in brief: as §1
Pseudomonas aeruginosa [29] = test: Antimicrobial activity against extended spectrum beta-lactamases-producing Pseudomonas aeruginosa 10-20 after 18-24 hrs by two-fold serial dilution method; method in brief: as §1
[30] = system: Staphylococcus epidermidis; test: Antimicrobial activity against extended spectrum beta-lactamases-producing methicillin-resistant Staphylococcus epidermidis 10-13 after 18-24 hrs by two-fold serial dilution method; method in brief: as §2
Staphylococcus aureus [31] = test: Antimicrobial activity against Staphylococcus aureus ATCC […] after 18-24 hrs by two-fold serial dilution method; method in brief: as §1
Pseudomonas aeruginosa [32] = test: Antimicrobial activity against extended spectrum beta-lactamases-producing Pseudomonas aeruginosa 10-5 after 18-24 hrs by two-fold serial dilution method; method in brief: as §1
[33] = system: Staphylococcus epidermidis; test: Antimicrobial activity against extended spectrum beta-lactamases-producing methicillin-sensitive Staphylococcus epidermidis 10-11 after 18-24 hrs by two-fold serial dilution method; method in brief: as §1
Escherichia coli [34] = test: Antimicrobial activity against Escherichia coli 10-3 after 18-24 hrs by two-fold serial dilution method; method in brief: as §1
Escherichia coli [35] = test: Antimicrobial activity against Escherichia coli 10-1 after 18-24 hrs by two-fold serial dilution method; method in brief: as §1
[36] = system: Staphylococcus epidermidis; test: Antimicrobial activity against extended spectrum beta-lactamases-producing methicillin-sensitive Staphylococcus epidermidis 10-15 after 18-24 hrs by two-fold serial dilution method; method in brief: as §1

`COc1cc(CO/N=C2\CN(c3nc4c(cc3F)c(=O)c(C(=O)O)cn4C3CC3)CC2CN)cc(Cl)c1OC.CS(=O)(=O)O` (racemic) was tested, and the MIC (Klebsiella pneumoniae [1]) was over 128 mg/L, the MIC [2] was 2 mg/L and the MIC (Escherichia coli [3]) was 0.015 mg/L. The MIC (Klebsiella pneumoniae [4]) was over 128 mg/L, the MIC (Klebsiella pneumoniae [5]) was 8 mg/L and the MIC (Enterococcus faecalis [6]) was 2 mg/L. For the same molecule, the MIC [7] was 0.015 mg/L, the MIC (Escherichia coli [8]) was over 128 mg/L and the MIC (Klebsiella pneumoniae [9]) was over 128 mg/L. For the same molecule, the MIC (Enterococcus faecalis [10]) was 4 mg/L, the MIC (Pseudomonas aeruginosa [11]) was 16 mg/L and the MIC (Klebsiella pneumoniae [12]) was 128 mg/L. It also gave an MIC (Staphylococcus aureus [13]) of 4 mg/L, an MIC (Pseudomonas aeruginosa [14]) of 16 mg/L and an MIC (Staphylococcus aureus [15]) of 0.015 mg/L. The MIC (Escherichia coli [16]) was 16 mg/L, the MIC (Pseudomonas aeruginosa [17]) was 16 mg/L and the MIC (Enterococcus faecium [18]) was 16 mg/L. It also gave an MIC (Klebsiella pneumoniae [19]) of over 128 mg/L, an MIC (Staphylococcus aureus [20]) of 0.015 mg/L and an MIC (Escherichia coli [21]) of over 128 mg/L. The MIC (Pseudomonas aeruginosa [22]) was 32 mg/L, the MIC (Escherichia coli [23]) was 16 mg/L and the MIC (Streptococcus pneumoniae [24]) was 0.03 mg/L. The MIC (Streptococcus pneumoniae [25]) was 0.06 mg/L, the MIC (Staphylococcus aureus [26]) was 0.25 mg/L and the MIC (Enterococcus faecalis [27]) was 0.25 mg/L. For the same molecule, the MIC (Enterococcus faecium [28]) was 8 mg/L, the MIC (Pseudomonas aeruginosa [29]) was 8 mg/L and the MIC [30] was 0.25 mg/L. The MIC (Staphylococcus aureus [31]) was under 0.008 mg/L, the MIC (Pseudomonas aeruginosa [32]) was 16 mg/L and the MIC [33] was 2 mg/L. For the same molecule, the MIC (Escherichia coli [34]) was 128 mg/L, the MIC (Escherichia coli [35]) was over 128 mg/L and the MIC [36] was 4 mg/L.
`COc1ccc(CO/N=C2\CN(c3nc4c(cc3F)c(=O)c(C(=O)O)cn4C3CC3)CC2CN)c(OC)c1OC.CS(=O)(=O)O` (racemic) was tested, and the MIC (Klebsiella pneumoniae [1]) was over 128 mg/L, the MIC [2] was 2 mg/L and the MIC (Escherichia coli [3]) was 0.03 mg/L. It also gave an MIC (Klebsiella pneumoniae [4]) of over 128 mg/L, an MIC (Klebsiella pneumoniae [5]) of 8 mg/L and an MIC (Enterococcus faecalis [6]) of 2 mg/L. The MIC [7] was 0.03 mg/L, the MIC (Escherichia coli [8]) was 128 mg/L and the MIC (Klebsiella pneumoniae [9]) was over 128 mg/L. The MIC (Enterococcus faecalis [10]) was 2 mg/L, the MIC (Pseudomonas aeruginosa [11]) was 8 mg/L and the MIC (Klebsiella pneumoniae [12]) was over 128 mg/L. For the same molecule, the MIC (Staphylococcus aureus [13]) was 2 mg/L, the MIC (Pseudomonas aeruginosa [14]) was 8 mg/L and the MIC (Staphylococcus aureus [15]) was 0.015 mg/L. It also gave an MIC (Escherichia coli [16]) of 4 mg/L, an MIC (Pseudomonas aeruginosa [17]) of 8 mg/L and an MIC (Enterococcus faecium [18]) of 8 mg/L. It also gave an MIC (Klebsiella pneumoniae [19]) of over 128 mg/L, an MIC (Staphylococcus aureus [20]) of 0.015 mg/L and an MIC (Escherichia coli [21]) of 32 mg/L. For the same molecule, the MIC (Pseudomonas aeruginosa [22]) was 16 mg/L, the MIC (Escherichia coli [23]) was 16 mg/L and the MIC (Streptococcus pneumoniae [24]) was 0.06 mg/L. The MIC (Streptococcus pneumoniae [25]) was 0.5 mg/L, the MIC (Staphylococcus aureus [26]) was 0.25 mg/L and the MIC (Enterococcus faecalis [27]) was 1 mg/L. It also gave an MIC (Enterococcus faecium [28]) of 4 mg/L, an MIC (Pseudomonas aeruginosa [29]) of 4 mg/L and an MIC [30] of 0.5 mg/L. It also gave an MIC (Staphylococcus aureus [31]) of 0.015 mg/L, an MIC (Pseudomonas aeruginosa [32]) of 8 mg/L and an MIC [33] of 2 mg/L. It also gave an MIC (Escherichia coli [34]) of 16 mg/L, an MIC (Escherichia coli [35]) of 64 mg/L and an MIC [36] of 2 mg/L.
With `CS(=O)(=O)O.NCC1CN(c2nc3c(cc2F)c(=O)c(C(=O)O)cn3C2CC2)C/C1=N\OCc1ccc(OCc2ccccc2)cc1` (racemic) the MIC (Klebsiella pneumoniae [1]) was over 128 mg/L, the MIC [2] was 4 mg/L and the MIC (Escherichia coli [3]) was 4 mg/L. For the same molecule, the MIC (Klebsiella pneumoniae [4]) was over 128 mg/L, the MIC (Klebsiella pneumoniae [5]) was 2 mg/L and the MIC (Enterococcus faecalis [6]) was 16 mg/L. The MIC [7] was 16 mg/L, the MIC (Escherichia coli [8]) was over 128 mg/L and the MIC (Klebsiella pneumoniae [9]) was over 128 mg/L. The MIC (Enterococcus faecalis [10]) was 32 mg/L, the MIC (Pseudomonas aeruginosa [11]) was 2 mg/L and the MIC (Klebsiella pneumoniae [12]) was 16 mg/L. The MIC (Staphylococcus aureus [13]) was 4 mg/L, the MIC (Pseudomonas aeruginosa [14]) was 16 mg/L and the MIC (Staphylococcus aureus [15]) was 1 mg/L. The MIC (Escherichia coli [16]) was 0.06 mg/L, the MIC (Pseudomonas aeruginosa [17]) was 2 mg/L and the MIC (Enterococcus faecium [18]) was 32 mg/L. For the same molecule, the MIC (Klebsiella pneumoniae [19]) was 8 mg/L, the MIC (Staphylococcus aureus [20]) was 1 mg/L and the MIC (Escherichia coli [21]) was over 128 mg/L. For the same molecule, the MIC (Pseudomonas aeruginosa [22]) was 8 mg/L, the MIC (Escherichia coli [23]) was 0.25 mg/L and the MIC (Streptococcus pneumoniae [24]) was 8 mg/L. It also gave an MIC (Streptococcus pneumoniae [25]) of 2 mg/L, an MIC (Staphylococcus aureus [26]) of 8 mg/L and an MIC (Enterococcus faecalis [27]) of 8 mg/L. For the same molecule, the MIC (Enterococcus faecium [28]) was 32 mg/L, the MIC (Pseudomonas aeruginosa [29]) was 16 mg/L and the MIC [30] was 4 mg/L. The MIC (Staphylococcus aureus [31]) was 2 mg/L, the MIC (Pseudomonas aeruginosa [32]) was 16 mg/L and the MIC [33] was 1 mg/L. The MIC (Escherichia coli [34]) was 0.125 mg/L, the MIC (Escherichia coli [35]) was 0.03 mg/L and the MIC [36] was 4 mg/L.
